Tests used:
Type in all cases: functional
Coptotermes formosanus [1] = assay: Termiticidal activity against Coptotermes formosanus placed on 0.001 % wt/wt compound treated filter paper assessed as termite mortality measured 17 days post compound exposure
Outline: (§1)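 Treated filter paper disks moistened with 100 µL water; 20 C. formosanus workers (third instar or greater) plus 1 soldier per dish from field colonies kept on spruce, ca. 100% RH, 26.6 °C. Daily mortality scored for 3 weeks; cumulative percent mortality from four replicates, each a different colony; water-only controls; ANOVA, protected Fisher LSD (P < 0.05) after arcsine square-root transform.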

Coptotermes formosanus [2] = assay: Termiticidal activity against Coptotermes formosanus placed on 0.01 % wt/wt compound treated filter paper assessed as termite mortality measured 17 days post compound exposure; outline: as §1
Coptotermes formosanus [3] = assay: Termiticidal activity against Coptotermes formosanus placed on 0.05 % wt/wt compound treated filter paper assessed as termite mortality measured 17 days post compound exposure; outline: as §1
Coptotermes formosanus [4] = assay: Termiticidal activity against Coptotermes formosanus placed on 0.1 % wt/wt compound treated filter paper assessed as termite mortality measured 17 days post compound exposure; outline: as §1
Coptotermes formosanus [5] = assay: Termiticidal activity against Coptotermes formosanus placed on 0.5 % wt/wt compound treated filter paper assessed as termite mortality measured 17 days post compound exposure; outline: as §1
Coptotermes formosanus [6] = assay: Termiticidal activity against Coptotermes formosanus placed on 0.001 % wt/wt compound treated filter paper assessed as termite mortality measured 13 days post compound exposure; outline: as §1
Coptotermes formosanus [7] = assay: Termiticidal activity against Coptotermes formosanus placed on 0.01 % wt/wt compound treated filter paper assessed as termite mortality measured 13 days post compound exposure; outline: as §1
Coptotermes formosanus [8] = assay: Termiticidal activity against Coptotermes formosanus placed on 0.05 % wt/wt compound treated filter paper assessed as termite mortality measured 13 days post compound exposure; outline: as §1
Coptotermes formosanus [9] = assay: Termiticidal activity against Coptotermes formosanus placed on 0.1 % wt/wt compound treated filter paper assessed as termite mortality measured 13 days post compound exposure; outline: as §1
Coptotermes formosanus [10] = assay: Termiticidal activity against Coptotermes formosanus placed on 0.5 % wt/wt compound treated filter paper assessed as termite mortality measured 13 days post compound exposure; outline: as §1
Coptotermes formosanus [11] = assay: Termiticidal activity against Coptotermes formosanus placed on 0.001 % wt/wt compound treated filter paper assessed as termite mortality measured 11 days post compound exposure; outline: as §1
Coptotermes formosanus [12] = assay: Termiticidal activity against Coptotermes formosanus placed on 0.01 % wt/wt compound treated filter paper assessed as termite mortality measured 11 days post compound exposure; outline: as §1
Coptotermes formosanus [13] = assay: Termiticidal activity against Coptotermes formosanus placed on 0.05 % wt/wt compound treated filter paper assessed as termite mortality measured 11 days post compound exposure; outline: as §1
Coptotermes formosanus [14] = assay: Termiticidal activity against Coptotermes formosanus placed on 0.1 % wt/wt compound treated filter paper assessed as termite mortality measured 11 days post compound exposure; outline: as §1
Coptotermes formosanus [15] = assay: Termiticidal activity against Coptotermes formosanus placed on 0.001 % wt/wt compound treated filter paper assessed as termite mortality measured 9 days post compound exposure; outline: as §1
Coptotermes formosanus [16] = assay: Termiticidal activity against Coptotermes formosanus placed on 0.01 % wt/wt compound treated filter paper assessed as termite mortality measured 9 days post compound exposure; outline: as §1
Coptotermes formosanus [17] = assay: Termiticidal activity against Coptotermes formosanus placed on 0.05 % wt/wt compound treated filter paper assessed as termite mortality measured 9 days post compound exposure; outline: as §1
Coptotermes formosanus [18] = assay: Termiticidal activity against Coptotermes formosanus placed on 0.1 % wt/wt compound treated filter paper assessed as termite mortality measured 9 days post compound exposure; outline: as §1
Coptotermes formosanus [19] = assay: Termiticidal activity against Coptotermes formosanus placed on 0.5 % wt/wt compound treated filter paper assessed as termite mortality measured 9 days post compound exposure; outline: as §1
Coptotermes formosanus [20] = assay: Termiticidal activity against Coptotermes formosanus placed on 0.001 % wt/wt compound treated filter paper assessed as termite mortality measured 6 days post compound exposure; outline: as §1
Coptotermes formosanus [21] = assay: Termiticidal activity against Coptotermes formosanus placed on 0.01 % wt/wt compound treated filter paper assessed as termite mortality measured 6 days post compound exposure; outline: as §1
Coptotermes formosanus [22] = assay: Termiticidal activity against Coptotermes formosanus placed on 0.05 % wt/wt compound treated filter paper assessed as termite mortality measured 6 days post compound exposure; outline: as §1
Coptotermes formosanus [23] = assay: Termiticidal activity against Coptotermes formosanus placed on 0.1 % wt/wt compound treated filter paper assessed as termite mortality measured 6 days post compound exposure; outline: as §1
Coptotermes formosanus [24] = assay: Termiticidal activity against Coptotermes formosanus placed on 0.5 % wt/wt compound treated filter paper assessed as termite mortality measured 6 days post compound exposure; outline: as §1
Coptotermes formosanus [25] = assay: Termiticidal activity against Coptotermes formosanus placed on 0.5 % wt/wt compound treated filter paper assessed as termite mortality measured 3 days post compound exposure; outline: as §1
Coptotermes formosanus [26] = assay: Termiticidal activity against Coptotermes formosanus placed on 0.5 % wt/wt compound treated filter paper assessed as termite mortality measured 21 days post compound exposure; outline: as §1
Coptotermes formosanus [27] = assay: Termiticidal activity against Coptotermes formosanus placed on 0.5 % wt/wt compound treated filter paper assessed as termite mortality measured 11 days post compound exposure; outline: as §1
Coptotermes formosanus [28] = assay: Antifeedant activity against Coptotermes formosanus placed on 0.5 % wt/wt compound treated filter paper assessed as filter paper consumption measured 21 days post compound exposure (reference value: 23.6 +/- 13.6 mg)
Coptotermes formosanus [29] = assay: Termiticidal activity against Coptotermes formosanus placed on 0.001 % wt/wt compound treated filter paper assessed as termite mortality measured 21 days post compound exposure; outline: as §1
Coptotermes formosanus [30] = assay: Termiticidal activity against Coptotermes formosanus placed on 0.01 % wt/wt compound treated filter paper assessed as termite mortality measured 21 days post compound exposure; outline: as §1
Coptotermes formosanus [31] = assay: Termiticidal activity against Coptotermes formosanus placed on 0.05 % wt/wt compound treated filter paper assessed as termite mortality measured 21 days post compound exposure; outline: as §1
Coptotermes formosanus [32] = assay: Termiticidal activity against Coptotermes formosanus placed on 0.1 % wt/wt compound treated filter paper assessed as termite mortality measured 21 days post compound exposure; outline: as §1
Coptotermes formosanus [33] = assay: Antifeedant activity against Coptotermes formosanus placed on 0.001 % wt/wt compound treated filter paper assessed as filter paper consumption measured 21 days post compound exposure (reference value: 23.6 +/- 13.6 mg)
Coptotermes formosanus [34] = assay: Antifeedant activity against Coptotermes formosanus placed on 0.01 % wt/wt compound treated filter paper assessed as filter paper consumption measured 21 days post compound exposure (reference value: 23.6 +/- 13.6 mg)
Coptotermes formosanus [35] = assay: Antifeedant activity against Coptotermes formosanus placed on 0.05 % wt/wt compound treated filter paper assessed as filter paper consumption measured 21 days post compound exposure (reference value: 23.6 +/- 13.6 mg)
Coptotermes formosanus [36] = assay: Antifeedant activity against Coptotermes formosanus placed on 0.1 % wt/wt compound treated filter paper assessed as filter paper consumption measured 21 days post compound exposure (reference value: 23.6 +/- 13.6 mg)

CC1=C(C)C(=O)C(Cl)=C(Cl)C1=O
mortality (Coptotermes formosanus [1]): 26.3%
mortality (Coptotermes formosanus [2]): 10%
mortality (Coptotermes formosanus [3]): 5%
mortality (Coptotermes formosanus [4]): 60%
mortality (Coptotermes formosanus [5]): 100%
mortality (Coptotermes formosanus [6]): 26.3%
mortality (Coptotermes formosanus [7]): 7.5%
mortality (Coptotermes formosanus [8]): 5%
mortality (Coptotermes formosanus [9]): 41.3%
mortality (Coptotermes formosanus [10]): 100%
mortality (Coptotermes formosanus [11]): 6.8%
mortality (Coptotermes formosanus [12]): 3.8%
mortality (Coptotermes formosanus [13]): 3.4%
mortality (Coptotermes formosanus [14]): 30.4%
mortality (Coptotermes formosanus [15]): 2.5%
mortality (Coptotermes formosanus [16]): 3.8%
mortality (Coptotermes formosanus [17]): 1.3%
mortality (Coptotermes formosanus [18]): 26.3%
mortality (Coptotermes formosanus [19]): 100%
mortality (Coptotermes formosanus [20]): 1.3%
mortality (Coptotermes formosanus [21]): 3.8%
mortality (Coptotermes formosanus [22]): 0%
mortality (Coptotermes formosanus [23]): 1.3%
mortality (Coptotermes formosanus [24]): 100%
mortality (Coptotermes formosanus [25]): 100%
mortality (Coptotermes formosanus [26]): 100%
mortality (Coptotermes formosanus [27]): 100%
Activity (Coptotermes formosanus [28]): 3.2 mg
mortality (Coptotermes formosanus [29]): 27.5%
mortality (Coptotermes formosanus [30]): 10%
mortality (Coptotermes formosanus [31]): 5%
mortality (Coptotermes formosanus [32]): 68.8%
Activity (Coptotermes formosanus [33]): 17.5 mg
Activity (Coptotermes formosanus [34]): 25 mg
Activity (Coptotermes formosanus [35]): 18.3 mg
Activity (Coptotermes formosanus [36]): 13.1 mg
